Measured values: ChEMBL document CHEMBL1129408, “Development of novel, potent, and selective dopamine reuptake inhibitors through alteration of the piperazine ring of 1-[2-(diphenylmethoxy)ethyl]-and 1-[2-[bis(4-fluorophenyl)methoxy]ethyl]-4-(3-phenylpropyl)piperazines (GBR 12935 and GBR 12909)” (J Med Chem, 1996)

Assays:
[1] = target: T1, Sodium-dependent dopamine transporter (Rattus norvegicus, UniProt P23977); experiment: Inhibition of dopamine DA reuptake
Outline: (§1)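 Uptake into synaptosomes in Krebs-phosphate buffer, pH 7.4, with ascorbic acid 1 mg/mL and pargyline 50 µM. Final tracer was 5 nM [3H]DA or 2 nM [3H]5HT. Incubated at 25 °C for 15 min (DA) or 30 min (5HT), then filtered and filter tritium counted. IC50 derived.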

[2] = target: T1, Sodium-dependent dopamine transporter; experiment: Binding against Dopamine transporter using radioligand as [3H]GBR 12935
[3] = target: Sodium-dependent serotonin transporter (Rattus norvegicus, UniProt P31652); experiment: Inhibition of [3H]5-HT reuptake at rat serotonin transporter; outline: as §1
Sodium-dependent serotonin transporter, sequence (P31652 whole entry): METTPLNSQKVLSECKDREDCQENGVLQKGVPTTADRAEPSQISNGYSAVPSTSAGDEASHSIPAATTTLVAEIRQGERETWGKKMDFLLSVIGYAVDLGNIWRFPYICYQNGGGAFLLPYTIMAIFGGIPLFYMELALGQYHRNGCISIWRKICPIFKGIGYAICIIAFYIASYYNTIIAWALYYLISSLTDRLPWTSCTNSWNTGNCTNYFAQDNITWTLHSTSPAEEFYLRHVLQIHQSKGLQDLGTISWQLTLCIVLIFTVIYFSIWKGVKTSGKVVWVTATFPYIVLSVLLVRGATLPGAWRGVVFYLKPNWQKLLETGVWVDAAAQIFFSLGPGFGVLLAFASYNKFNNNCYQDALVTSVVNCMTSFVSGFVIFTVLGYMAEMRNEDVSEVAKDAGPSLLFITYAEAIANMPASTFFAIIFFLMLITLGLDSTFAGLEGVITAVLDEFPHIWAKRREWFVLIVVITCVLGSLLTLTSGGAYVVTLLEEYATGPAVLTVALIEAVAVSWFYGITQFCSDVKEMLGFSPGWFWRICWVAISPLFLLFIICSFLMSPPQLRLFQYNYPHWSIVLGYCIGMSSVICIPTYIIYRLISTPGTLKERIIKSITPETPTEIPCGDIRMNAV

[4] = target: Monoamine transporters; serotonin & dopamine (Rattus norvegicus) (UniProt P31652+P23977); experiment: Ratio of binding affinities of Serotonin transporter vs Dopamine transporter reuptake; format: protein assay
Monoamine transporters; serotonin & dopamine (Rattus norvegicus), sequence (P23977 whole entry, looked up): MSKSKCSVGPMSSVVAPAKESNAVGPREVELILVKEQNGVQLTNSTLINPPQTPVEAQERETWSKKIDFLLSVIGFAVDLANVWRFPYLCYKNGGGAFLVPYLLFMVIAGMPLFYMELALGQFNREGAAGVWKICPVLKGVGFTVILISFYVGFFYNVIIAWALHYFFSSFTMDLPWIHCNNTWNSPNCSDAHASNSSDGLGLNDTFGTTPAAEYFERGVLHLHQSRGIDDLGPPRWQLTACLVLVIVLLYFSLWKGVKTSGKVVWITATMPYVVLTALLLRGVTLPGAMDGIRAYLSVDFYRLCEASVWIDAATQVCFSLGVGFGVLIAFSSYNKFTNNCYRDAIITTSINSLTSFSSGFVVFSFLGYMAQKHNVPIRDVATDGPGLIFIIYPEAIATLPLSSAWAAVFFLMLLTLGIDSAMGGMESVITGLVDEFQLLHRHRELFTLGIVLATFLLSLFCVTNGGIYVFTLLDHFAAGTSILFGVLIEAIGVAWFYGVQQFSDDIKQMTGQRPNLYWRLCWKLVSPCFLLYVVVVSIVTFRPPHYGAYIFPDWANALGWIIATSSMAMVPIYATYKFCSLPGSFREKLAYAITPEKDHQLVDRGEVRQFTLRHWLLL
Monoamine transporters; serotonin & dopamine (Rattus norvegicus), sequence (P31652 whole entry, looked up): as the sequence (P31652 whole entry) above
Outline: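 Ratio is the IC50 for [3H]5HT reuptake over the IC50 for [3H]DA reuptake. Both were measured in synaptosomes at 25 °C: 2 nM [3H]5HT for 30 min and 5 nM [3H]DA for 15 min, in Krebs-phosphate buffer, pH 7.4, with pargyline and ascorbic acid.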

[5] = target: T1, Sodium-dependent dopamine transporter; experiment: Binding affinity against dopamine transporter using radioligand as [3H]GBR 12935
Outline: (§2)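 DAT binding by displacement of 2 nM [3H]GBR 12935 or 0.01 nM [125I]RTI 55. Drugs were in 55.2 mM sodium phosphate buffer, pH 7.4, with 1 mg/mL BSA; radioligand was in the same buffer with chymostatin, leupeptin, EDTA and EGTA. Incubated in triplicate for 18-24 h at 4 °C to equilibrium, then filtered over polyethylenimine-presoaked GF/B filters. IC50 derived.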

[6] = target: T1, Sodium-dependent dopamine transporter; experiment: Compound was tested for binding against Dopamine transporter using radioligand as […]
[7] = Ratio of receptor binding affinities of [3H]5-HT vs [125I]-RTI 55 uptake
[8] = target: T1, Sodium-dependent dopamine transporter; experiment: Compound was tested for binding affinity against dopamine transporter using radioligand as [3H]-RTI 55; outline: as §2

T1 sequence (P23977 whole entry): as the sequence (P23977 whole entry, looked up) above

| SMILES | IC50 [1] [nM] | IC50 [2] [nM] | IC50 [3] [nM] | Ratio [4] | IC50 [5] [nM] | IC50 [6] [nM] | Ratio [7] | IC50 [8] [nM] |
| --- | --- | --- | --- | --- | --- | --- | --- | --- |
| C[C@@H]1CN(CCCc2ccccc2)[C@@H](C)CN1 | > 30000 | > 30000 | 12200 |  |  |  |  |  |
| c1ccc(CCCNCCCCNCCOC(c2ccccc2)c2ccccc2)cc1 | 35 | 80 | 376 | 11 |  |  |  |  |
| CNCCN(C)CCOC(c1ccccc1)c1ccccc1 | 545 |  | > 10000 |  | 834 |  |  |  |
| Fc1ccc(C(OCCN2CCN(CCOC(c3ccc(F)cc3)c3ccc(F)cc3)CC2)c2ccc(F)cc2)cc1 | 40 | 7.3 | 278 | 5.5 |  | 1.1 | 36.4 |  |
| C[C@@H]1CN(CCOC(c2ccc(F)cc2)c2ccc(F)cc2)[C@@H](C)CN1CCCc1ccccc1 | 15 | 40 | 459 | 31 |  |  |  |  |
| C[C@@H]1CN(CCOC(c2ccccc2)c2ccccc2)[C@@H](C)CN1CCOC(c1ccccc1)c1ccccc1 | 35 |  | 6220 | 1.1 | 33 |  |  |  |
| CC(C)(CNCCCc1ccccc1)CNCCOC(c1ccccc1)c1ccccc1 | 83 |  | 1890 | 23 | 169 |  |  |  |
| C[C@@H]1CN(CCOC(c2ccc(F)cc2)c2ccc(F)cc2)[C@@H](C)CN1C/C=C/c1ccccc1 | 28 | 23 | 1180 | 42 |  |  |  |  |
| c1ccc(CCCNC[C@H]2CCCN2CCOC(c2ccccc2)c2ccccc2)cc1 | 127 |  | 3210 | 25 | 747 |  |  |  |
| c1ccc(CCCN2CCCCN(CCOC(c3ccccc3)c3ccccc3)CC2)cc1 | 93 |  | 1590 | 17 | 864 |  |  |  |
| C[C@@H]1CN(CCCc2ccccc2)[C@@H](C)CN1CCCc1ccccc1 | 1330 |  | 2530 | 0.1 | 9940 |  |  |  |
| Fc1ccc(C(OCCN2CCCNCC2)c2ccc(F)cc2)cc1 | 17 |  | 2080 | 122 | 143 |  |  |  |
| Fc1ccc(C(OCCN2CCCN(C/C=C/c3ccccc3)CC2)c2ccc(F)cc2)cc1 | 3.4 | 2.6 | 234 | 69 |  |  |  |  |
| C[C@@H]1CN(CCOC(c2ccc(F)cc2)c2ccc(F)cc2)[C@@H](C)CN1CCOC(c1ccc(F)cc1)c1ccc(F)cc1 | 86 |  | 4240 | 2.4 | 36 |  |  |  |
| C[C@@H]1CN(CCOC(c2ccc(F)cc2)c2ccc(F)cc2)[C@@H](C)CN1 | 30 |  | 8940 | 298 | 106 |  |  | 44 |
| CN(CCCc1ccccc1)CCN(C)CCOC(c1ccccc1)c1ccccc1 |  |  | 2450 |  | 27 |  |  |  |
| C(=C\c1ccccc1)/CN1CCCN(CCOC(c2ccccc2)c2ccccc2)CC1 | 0.6 |  | 503 | 838 | 8.6 |  |  |  |
| c1ccc(CCCNC[C@@H]2CCCN2CCOC(c2ccccc2)c2ccccc2)cc1 | 0.7 |  | 986 | 1410 | 5.1 |  |  |  |

| SMILES | IC50 [1] [nM] | IC50 [2] [nM] | IC50 [3] [nM] | Ratio [4] | IC50 [5] [nM] | IC50 [6] [nM] | Ratio [7] | IC50 [8] [nM] |
| --- | --- | --- | --- | --- | --- | --- | --- | --- |
| Fc1ccc(C(OCCN2CCC[C@H]2CNCCCc2ccccc2)c2ccc(F)cc2)cc1 | 29 | 104 | 20100 | 693 |  |  |  |  |
| CC1(C)CN(CCCc2ccccc2)CCN(CCOC(c2ccccc2)c2ccccc2)C1 | 87 |  | 3150 | 36 | 286 |  |  |  |
| c1ccc(CCCN2CCN(CCCc3ccccc3)CC2)cc1 | 1640 | 7760 | 1340 | 0.2 |  |  |  |  |
| C[C@@H]1CN(CCOC(c2ccccc2)c2ccccc2)[C@@H](C)CN1 | 138 |  | 25300 | 183 | 1000 |  |  |  |
| c1ccc(CCCN2CCNCC2)cc1 | > 30000 | > 30000 | 361 |  |  |  |  |  |
| c1ccc(C(OCCN2CCN(CCOC(c3ccccc3)c3ccccc3)CC2)c2ccccc2)cc1 | 12 | 9.3 | 1710 | 1.3 |  | 1.6 | 7.5 |  |
| Fc1ccc(C(OCCN2CCCN(CCCc3ccccc3)CC2)c2ccc(F)cc2)cc1 | 3.4 | 4.4 | 112 | 33 |  |  |  |  |
| c1ccc(CCCN2CCCCC(NCCOC(c3ccccc3)c3ccccc3)C2)cc1 (centres undefined) | 57 |  | 2860 | 50 | 74 |  |  |  |
| C[C@@H]1CN(CCOC(c2ccccc2)c2ccccc2)[C@@H](C)CN1C/C=C/c1ccccc1 | 20 |  | 2680 | 134 | 103 |  |  |  |
| c1ccc(C(OCCN2CCNCC2)c2ccccc2)cc1 | 124 |  | 9570 | 1.1 | 110 |  |  |  |
| C[C@@H]1CN(CCOC(c2ccccc2)c2ccccc2)[C@@H](C)CN1CCCc1ccccc1 |  | 21 | 1730 |  |  |  |  |  |
| Oc1cccc(CCCNC[C@@H]2CCCN2CCOC(c2ccccc2)c2ccccc2)c1 | 31 |  | 857 | 28 | 222 |  |  |  |
| CC(C)(CN)CNCCOC(c1ccccc1)c1ccccc1 | 453 |  | > 10000 |  | 1460 |  |  |  |
| c1ccc(C(OCCN2CCCNCC2)c2ccccc2)cc1 | 651 |  | 14300 | 22 | 1360 |  |  |  |
| Fc1ccc(C(OCCN2CCNCC2)c2ccc(F)cc2)cc1 | 71 | 104 | 1400 | 0.7 |  |  |  |  |
| c1ccc(CCCN2CCCN(CCOC(c3ccccc3)c3ccccc3)CC2)cc1 | 7.2 |  | 34100 | 4740 | 7.9 |  |  |  |
| c1ccc(CCCNC2CCCCN(CCOC(c3ccccc3)c3ccccc3)C2)cc1 (centres undefined) | 9.3 |  | 1480 | 159 | 20 |  |  |  |
| NCCCCNCCOC(c1ccccc1)c1ccccc1 |  |  | 6830 |  | 9780 |  |  |  |
